Activity calls are given as the source filed them. The rule behind the calls is not given here. Bounds are passed on as bounds.

From ChEMBL document CHEMBL1795243, “New microtubule polymerization inhibitors comprising a nitrooxymethylphenyl group” (Bioorg Med Chem, 2011) come the findings set out here.

One test has as its system MCF7. In words: Antiproliferative activity against human MCF7 cells after 72 hrs by cell counting kit analysis. Conditions: MCF7, 72 h. In kind it is functional, cell-based. In outline: (§1)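 Cells grown with compound for 72 h, then growth quantified by WST-1 Cell Counting Kit. Final concentrations 1, 10, 25, 50, 100 and 200 μM. All media had 10% FBS, 37 °C, 5% CO2. Read-out IC50.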
For orientation: Tetrazolium dyes change colour on reduction, which living cells bring about.

The subject of a further test is SK-BR-3. In words: Antiproliferative activity against human SK-BR-3 cells after 72 hrs by cell counting kit analysis. Type of test: functional, cell-based. Conditions: SK-BR-3, 72 h. The gist of the method: as §1
The next test has as its system SW-620. In words: Antiproliferative activity against human SW620 cells after 72 hrs by cell counting kit analysis. In kind it is functional, cell-based. Conditions: SW-620, 72 h. The gist of the method:
as §1

The test system of another test is SW480. Put plainly: Antiproliferative activity against human SW480 cells after 72 hrs by cell counting kit analysis. In kind it is functional, cell-based. Conditions: SW480, 72 h. The gist of the method: as §1
The next test deals with HCT-116. Put plainly: Antiproliferative activity against human HCT116 cells after 72 hrs by cell counting kit analysis. Conditions: HCT-116, 72 h. In kind it is functional, cell-based. The gist of the method: as §1
The subject of another test is MDA-MB-231. Put plainly: Antiproliferative activity against human MDA-MB-231 cells after 72 hrs by cell counting kit analysis. The following applies: MDA-MB-231, 72 h. Type of test: functional, cell-based. In outline: as §1
Another test addresses Tubulin (Homo sapiens) (UniProt P68371+Q9H4B7+P0DPH7+P68366+Q13509+Q71U36+P04350+Q3ZCM7+P07437+P68363+Q9BQE3+Q6PEY2+Q13885+Q9BVA1+Q9BUF5). In words: Inhibition of alpha-tubulin polymerization in human HT1080 cells assessed as disruption of microtubule structures at 100 nM after 4 hrs using Hoechst staining by fluorescence microscopic analysis. Type of test: cell-based. Conditions: HT-1080.

One may read the IC50 as the concentration that gives 50% inhibition. For `O=C(Nc1ccccc1OC(=O)c1cccc(CO[N+](=O)[O-])c1)c1cccc(CO[N+](=O)[O-])c1`, the half-maximal inhibitory concentration (IC50) is > 100 µM in the test on MCF7; 18.5 µM in the test on SK-BR-3; 25.8 µM in the test on SW-620; 22.2 µM with SW480; 47.6 µM in the test on HCT-116; 30 µM in the test on MDA-MB-231.
For the compound `O=C(Nc1cccc(OC(=O)c2ccc(CO[N+](=O)[O-])cc2)c1)c1ccc(CO[N+](=O)[O-])cc1`, the IC50 is > 100 µM with MCF7; 6.3 µM in the test with SK-BR-3; 7.6 µM with SW-620; 8.4 µM in the test on SW480; 6.2 µM in the test on HCT-116; 6.7 µM with MDA-MB-231.
Regarding `O=C(Nc1ccccc1)c1ccc(CCl)cc1`, the IC50 amounted to 54.3 µM in the test with MCF7; 0.7 µM in the test with SK-BR-3; 0.8 µM in the test with SW-620; 0.9 µM with SW480; 1.2 µM with HCT-116; 0.8 µM in the test with MDA-MB-231.
With `O=C(Nc1ccccc1NC(=O)c1ccc(CO[N+](=O)[O-])cc1)c1ccc(CO[N+](=O)[O-])cc1`, the IC50 with MCF7, in the test on SK-BR-3, in the test with SW-620, in the test on SW480, in the test with HCT-116 and in the test on MDA-MB-231 was > 100 µM in each case.
As to `CC(=O)O[C@H]1C(=O)[C@@]2(C)[C@H]([C@H](OC(=O)c3ccccc3)[C@]3(O)C[C@H](OC(=O)[C@H](O)[C@@H](NC(=O)c4ccccc4)c4ccccc4)C(C)=C1C3(C)C)[C@]1(OC(C)=O)CO[C@@H]1C[C@@H]2O`, at Tubulin (Homo sapiens), the inhibition result was “inactive”.
For the compound `O=C(Nc1ccccc1)c1cccc(CO[N+](=O)[O-])c1`, the IC50 is > 100 µM in the test with MCF7; 8.2 µM in the test with SK-BR-3; 8.4 µM in the test with SW-620; 13.3 µM in the test on SW480; 19.3 µM in the test with HCT-116; 8.4 µM in the test with MDA-MB-231.
Consider `CCc1ccc(C(=O)Nc2ccccc2)cc1`, for which the IC50 in the test with MCF7, with SK-BR-3, in the test with SW-620, in the test with SW480, with HCT-116 and in the test with MDA-MB-231 was > 100 µM in each case.
On to `O=C(Nc1ccccc1OC(=O)c1ccc(CCl)cc1)c1ccc(CCl)cc1`, for which the IC50 in the test on MCF7 worked out at 58.1 µM; in the test on SK-BR-3, 0.6 µM; in the test with SW-620, 0.8 µM; with SW480, 6.9 µM; in the test with HCT-116 it was 0.6 µM; with MDA-MB-231 it was 0.8 µM.
Take `O=C(Nc1ccccc1)c1ccccc1` [N-PHENYLBENZAMIDE]: the IC50 in the test on MCF7, with SK-BR-3, with SW-620, in the test on SW480, in the test with HCT-116 and in the test on MDA-MB-231 was > 100 µM each time.
For the compound `O=C(Oc1ccccc1)c1ccc(CO[N+](=O)[O-])cc1`, the IC50 in the test on MCF7 is > 100 µM; in the test on SK-BR-3 it was 50.1 µM; in the test on SW-620 it was 16.9 µM; in the test with SW480 it was 80.7 µM; in the test with HCT-116, 17.9 µM; in the test on MDA-MB-231, 47.7 µM.
Regarding `O=C(Nc1ccccc1)c1ccc(CO)cc1`, the IC50 was > 100 µM in the test with MCF7; 9.8 µM with SK-BR-3; > 100 µM in the test with SW-620; > 100 µM in the test on SW480; 24.8 µM in the test with HCT-116; > 100 µM in the test with MDA-MB-231.
